Published values pooled from the literature.
Compare with care: the assays were run in different laboratories.
Target: Fibroblast growth factor receptor 2 (FGFR2, Homo sapiens, UniProt P21802)

With `CCCOc1ccc([C@@H]2[C@@H](C(=O)O)[C@H](c3ccc4c(c3)OCO4)CN2CC(=O)Nc2c(CC)cccc2CC)cc1` the remaining binding was 100% (cell-free assay; competition with immobilised ligand; 1 µM).
The remaining binding of `C[C@@H]1CN(c2ccc3ncc(-c4ccc5[nH]nc(C6CC6)c5c4)n3n2)C[C@H](C)O1` is reported as 100% (binding; competition with immobilised ligand; 50 nM).
For `c1cnn2ncc(-c3ccnc(N4CCC45COC5)n3)c2c1`, the remaining binding was 100% (binding; 1 µM).
`N#Cc1ccccc1CSc1nnc2c(n1)[nH]c1ccccc12` gave a remaining binding of 91% (binding; competition with immobilised ligand; 10 µM).
`N[C@@H]1CCN(c2nccc(-c3cnn4ncccc34)n2)C1` gave a remaining binding of 99% (binding; 1 µM).
`C[C@H](NC(=O)c1cnc2n1[C@](C)(Cc1ccc(C#N)cc1)C(=O)N2c1cc(Cl)c(F)c(Cl)c1)C(=O)NC1(c2ccccn2)CC1` gave a remaining binding of 100% (cell-free assay; competition with immobilised ligand; 1 µM).
The remaining binding of `O=C(c1ccc(Nc2ncc(Cl)c(-c3cc4ccccc4s3)n2)cc1)N1CCC(N2CCCC2)CC1` is reported as 33% (binding; competition with immobilised ligand; 1 µM).
`CC(C)(C)c1ccc(-c2nc(CBr)nn2-c2cccc(O)c2)cc1` gave a remaining binding of 95% (cell-free assay; competition with immobilised ligand; 10 µM).
`O=C(Nc1c[nH]nc1C(=O)NC1CCNCC1)c1cc(F)cc(F)c1` gave a remaining binding of 100% (binding; competition with immobilised ligand; 1 µM).
`COc1ccc2cc(OCC3(C(=O)O)CN(C(=O)c4ccc(F)cc4)C3)ccc2c1` gave a remaining binding of 100% (cell-free assay; competition with immobilised ligand; 1 µM).
For `c1cncc(-c2cccc(Nc3nccc(NC4CCCCC4)n3)c2)c1`, the remaining binding was 22% (binding; competition with immobilised ligand; 10 µM).
`CC(=O)c1c(NS(C)(=O)=O)c2cc(-c3ccc(Cl)cc3)c(-c3ccc(Cl)cc3Cl)nc2n(C)c1=O` gave a remaining binding of 92% (cell-free assay; competition with immobilised ligand; 1 µM).
With `CN(c1nccc(-c2cnn3ncccc23)n1)C1CC1` the remaining binding was 100% (binding; 1 µM).
`CNC(=O)[C@@H]1CC[C@@H](n2c(-c3ccc4cnccc4c3)nc3ccc(C(=O)NCc4cccc(C(N)=O)c4)cc32)C1` has a remaining binding of 96% (binding; competition with immobilised ligand; 1 µM).
The remaining binding of `CCC(=O)N[C@@H]1CC[C@H](C(=O)N(C)c2ccc(-c3nc4ccccc4o3)cc2)C1` is reported as 86% (cell-free assay; competition with immobilised ligand; 1 µM).
For `C[C@H]1CCN(c2nccc(-c3cnn4ncccc34)n2)C1`, the remaining binding was 100% (binding; 1 µM).
`C=CC(=O)N1CCC(C(=O)NCC(=O)N2CCN(c3nc(-c4cnc(N)nc4C(F)F)nc(N4CCOCC4)n3)CC2)CC1` has a remaining binding of 89% (binding; competition with immobilised ligand; 1 µM).
`CN(CCCC(F)(F)F)c1nccc(-c2cnn3ncccc23)n1` has a remaining binding of 89% (binding; 1 µM).
For `Cc1cc(C)c(-n2ccn3nc(-c4cccnc4)cc23)cc1NC(=O)c1cc(C#N)cc(S(F)(F)(F)(F)F)c1`, the remaining binding was 84.3% (cell-free assay; competition with immobilised ligand; 0.1 µM).
For `F[C@@H]1CCN(c2nccc(-c3cnn4ncccc34)n2)C1`, the remaining binding was 100% (binding; 1 µM).
The remaining binding of `Cn1nc(C(=O)NCc2ccc(C(=O)O)cc2)cc1-c1ccc2[nH]ccc2c1` is reported as 87% (cell-free assay; competition with immobilised ligand; 0.1 µM).
`O=C(NCCCN1CCOCC1)c1ccc(Nc2ncc(Cl)c(-c3ccc(Cl)s3)n2)cc1` has a remaining binding of 29% (binding; competition with immobilised ligand; 1 µM).
`Nc1ncc2c(n1)-c1c([nH]c3ccc(C#CC4CC4)cc13)CCCC2` gave a remaining binding of 99% (binding; competition with immobilised ligand; 1 µM).
`CN(C)c1nccc(-c2cnc3ncccn23)n1` has a remaining binding of 100% (binding; 1 µM).
With `O=C(c1ccc(Nc2nccc(-c3cc4ccccc4s3)n2)cc1)N1CCC(N2CCCC2)CC1` the remaining binding was 77% (binding; competition with immobilised ligand; 1 µM).
